In ChEMBL document CHEMBL1158387, “Regioselective synthetic approaches towards 1,2,8,9-tetraazadispiro[4.1.4.2]trideca-2,9-dien-6-ones of potential antimicrobial properties” (2009):
≈ marks a conversion by molar mass, not a printed value. Calls of active or inactive are those of the source. The calls are words filed in the database; no cut-off is given here.

Assays:
Format in all cases: functional
[1] = tested on: Proteus vulgaris; assay: Antibacterial activity against Proteus vulgaris ATCC 13315 after 18 hrs by agar dilution technique
How it was run: (§1)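 Agar dilution per CLSI; compounds dissolved in DMSO; plates incubated at 37 °C for 18 h; MIC taken as lowest compound concentration spot with no growth. Standard ATCC strains.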

[2] = tested on: Klebsiella pneumoniae; assay: Antibacterial activity against Klebsiella pneumoniae ATCC 33495 after 18 hrs by agar dilution technique; how it was run: as §1
[3] = tested on: Escherichia coli; assay: Antibacterial activity against Escherichia coli ATCC 25922 after 18 hrs by agar dilution technique; how it was run: as §1
[4] = tested on: Staphylococcus aureus; assay: Antibacterial activity against Staphylococcus aureus ATCC 25923 after 18 hrs by agar dilution technique; how it was run: as §1
[5] = tested on: Enterococcus faecalis; assay: Antibacterial activity against Enterococcus faecalis ATCC 29212 after 18 hrs by agar dilution technique; how it was run: as §1
[6] = tested on: Streptococcus agalactiae; assay: Antibacterial activity against Streptococcus agalactiae […] after 18 hrs by agar dilution technique; how it was run: as §1
[7] = tested on: Candida albicans; assay: Antifungal activity against Candida albicans ATCC 20260 after 18 hrs by agar dilution technique
How it was run: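 Agar dilution per CLSI with compounds dissolved in DMSO and spotted onto agar against ATCC standard strains. Plates were incubated at 37 °C for 18 h.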

## O=C1/C(=C/c2ccccc2)CC[C@@]12[C@H](c1ccccc1)C(c1ccccc1)=NN2c1ccccc1
[1]; ATCC 13315, 18 h
  MIC: 2.5 µg/mL (≈ 5.5 µM)
[2]; ATCC 33495, 18 h
  MIC: 2.5 µg/mL (≈ 5.5 µM)
[3]; ATCC 25922, 18 h
  MIC: 5 µg/mL (≈ 11 µM)
[4]; ATCC 25923, 18 h
  MIC: 5 µg/mL (≈ 11 µM)
[5]; ATCC 29212, 18 h
  MIC: 2.5 µg/mL (≈ 5.5 µM)
[6]
  MIC: 2.5 µg/mL (≈ 5.5 µM)
[7]
  MIC: inactive

## O=C1/C(=C/c2ccc(F)cc2)CC[C@@]12[C@H](c1ccc(F)cc1)C(c1ccccc1)=NN2c1ccccc1
[1]; ATCC 13315, 18 h
  MIC: 5 µg/mL (≈ 10.2 µM)
[2]; ATCC 33495, 18 h
  MIC: 2.5 µg/mL (≈ 5.1 µM)
[3]; ATCC 25922, 18 h
  MIC: 10 µg/mL (≈ 20.4 µM)
[4]; ATCC 25923, 18 h
  MIC: 10 µg/mL (≈ 20.4 µM)
[5]; ATCC 29212, 18 h
  MIC: 5 µg/mL (≈ 10.2 µM)
[6]
  MIC: 5 µg/mL (≈ 10.2 µM)
[7]
  MIC: inactive

## Cc1ccc(N2N=C(c3ccccc3)C(c3ccc(F)cc3)C23CCC2(C3=O)C(c3ccc(F)cc3)C(c3ccccc3)=NN2c2ccc(C)cc2)cc1 (centres undefined)
[1]; ATCC 13315, 18 h
  MIC: 10 µg/mL (≈ 14 µM)
[2]; ATCC 33495, 18 h
  MIC: 10 µg/mL (≈ 14 µM)
[3]; ATCC 25922, 18 h
  MIC: 10 µg/mL (≈ 14 µM)
[4]; ATCC 25923, 18 h
  MIC: 10 µg/mL (≈ 14 µM)
[5]; ATCC 29212, 18 h
  MIC: 10 µg/mL (≈ 14 µM)
[6]
  MIC: 2.5 µg/mL (≈ 3.51 µM)
[7]
  MIC: inactive

## Cc1ccc(N2N=C(c3ccccc3)[C@@H](c3ccccc3)[C@@]23CC/C(=C\c2ccccc2)C3=O)cc1
[1]; ATCC 13315, 18 h
  MIC: 5 µg/mL (≈ 10.7 µM)
[2]; ATCC 33495, 18 h
  MIC: 2.5 µg/mL (≈ 5.34 µM)
[3]; ATCC 25922, 18 h
  MIC: 5 µg/mL (≈ 10.7 µM)
[4]; ATCC 25923, 18 h
  MIC: 0.6 µg/mL (≈ 1.28 µM)
[5]; ATCC 29212, 18 h
  MIC: 1.3 µg/mL (≈ 2.77 µM)
[6]
  MIC: 1.3 µg/mL (≈ 2.77 µM)
[7]
  MIC: inactive

## Cc1ccc(/C=C2\CC[C@]3(C2=O)[C@H](c2ccc(C)cc2)C(c2ccccc2)=NN3c2ccccc2)cc1
[1]; ATCC 13315, 18 h
  MIC: 1.3 µg/mL (≈ 2.69 µM)
[2]; ATCC 33495, 18 h
  MIC: 1.3 µg/mL (≈ 2.69 µM)
[3]; ATCC 25922, 18 h
  MIC: 0.6 µg/mL (≈ 1.24 µM)
[4]; ATCC 25923, 18 h
  MIC: 2.5 µg/mL (≈ 5.18 µM)
[5]; ATCC 29212, 18 h
  MIC: 5 µg/mL (≈ 10.4 µM)
[6]
  MIC: 5 µg/mL (≈ 10.4 µM)
[7]
  MIC: inactive

## O=C(O)c1cn(C2CC2)c2cc(N3CCNCC3)c(F)cc2c1=O [CIPROFLOXACIN]
[1]; ATCC 13315, 18 h
  MIC: 0.3 µg/mL (≈ 0.905 µM)
[2]; ATCC 33495, 18 h
  MIC: 1.3 µg/mL (≈ 3.92 µM)
[3]; ATCC 25922, 18 h
  MIC: 0.3 µg/mL (≈ 0.905 µM)
[4]; ATCC 25923, 18 h
  MIC: 0.3 µg/mL (≈ 0.905 µM)
[5]; ATCC 29212, 18 h
  MIC: 0.3 µg/mL (≈ 0.905 µM)
[6]
  MIC: 0.6 µg/mL (≈ 1.81 µM)
[7]
  MIC: inactive

## O=C1C2(CCC13C(c1ccccc1)C(c1ccccc1)=NN3c1ccccc1)C(c1ccccc1)C(c1ccccc1)=NN2c1ccccc1 (centres undefined)
[1]; ATCC 13315, 18 h
  MIC: 10 µg/mL (≈ 15.4 µM)
[2]; ATCC 33495, 18 h
  MIC: 10 µg/mL (≈ 15.4 µM)
[3]; ATCC 25922, 18 h
  MIC: 10 µg/mL (≈ 15.4 µM)
[4]; ATCC 25923, 18 h
  MIC: 1.3 µg/mL (≈ 2 µM)
[5]; ATCC 29212, 18 h
  MIC: 2.5 µg/mL (≈ 3.85 µM)
[6]
  MIC: 2.5 µg/mL (≈ 3.85 µM)
[7]
  MIC: inactive

## C[C@@H]1[C@H](O)[C@@H](C)/C=C/C=C/C=C/C=C/C=C/C=C/C=C/[C@H](O[C@@H]2O[C@H](C)[C@@H](O)[C@H](N)[C@@H]2O)C[C@@H]2O[C@](O)(C[C@@H](O)C[C@@H](O)[C@H](O)CC[C@@H](O)C[C@@H](O)CC(=O)O[C@H]1C)C[C@H](O)[C@H]2C(=O)O [AMPHOTERICIN B]
[1]
  MIC: inactive
[2]
  MIC: inactive
[3]
  MIC: inactive
[4]
  MIC: inactive
[5]
  MIC: inactive
[6]
  MIC: inactive
[7]; ATCC 20260, 18 h
  MIC: 4 µg/mL (≈ 4.33 µM)

## Cc1ccc(N2N=C(c3ccccc3)C(c3ccccc3)C23CCC2(C3=O)C(c3ccccc3)C(c3ccccc3)=NN2c2ccc(C)cc2)cc1 (centres undefined)
[1]; ATCC 13315, 18 h
  MIC: 5 µg/mL (≈ 7.39 µM)
[2]; ATCC 33495, 18 h
  MIC: 5 µg/mL (≈ 7.39 µM)
[3]; ATCC 25922, 18 h
  MIC: 10 µg/mL (≈ 14.8 µM)
[4]; ATCC 25923, 18 h
  MIC: 2.5 µg/mL (≈ 3.69 µM)
[5]; ATCC 29212, 18 h
  MIC: 5 µg/mL (≈ 7.39 µM)
[6]
  MIC: 2.5 µg/mL (≈ 3.69 µM)
[7]
  MIC: inactive

## Cc1ccc(N2N=C(c3ccccc3)C(c3ccc(Cl)cc3)C23CCC2(C3=O)C(c3ccc(Cl)cc3)C(c3ccccc3)=NN2c2ccc(C)cc2)cc1 (centres undefined)
[1]; ATCC 13315, 18 h
  MIC: 10 µg/mL (≈ 13.4 µM)
[2]; ATCC 33495, 18 h
  MIC: 5 µg/mL (≈ 6.7 µM)
[3]; ATCC 25922, 18 h
  MIC: 10 µg/mL (≈ 13.4 µM)
[4]; ATCC 25923, 18 h
  MIC: 10 µg/mL (≈ 13.4 µM)
[5]; ATCC 29212, 18 h
  MIC: 10 µg/mL (≈ 13.4 µM)
[6]
  MIC: 10 µg/mL (≈ 13.4 µM)
[7]
  MIC: inactive

## O=C1C2(CCC13C(c1ccc(F)cc1)C(c1ccccc1)=NN3c1ccccc1)C(c1ccc(F)cc1)C(c1ccccc1)=NN2c1ccccc1 (centres undefined)
[1]; ATCC 13315, 18 h
  MIC: 10 µg/mL (≈ 14.6 µM)
[2]; ATCC 33495, 18 h
  MIC: 10 µg/mL (≈ 14.6 µM)
[3]; ATCC 25922, 18 h
  MIC: 5 µg/mL (≈ 7.3 µM)
[4]; ATCC 25923, 18 h
  MIC: 5 µg/mL (≈ 7.3 µM)
[5]; ATCC 29212, 18 h
  MIC: 10 µg/mL (≈ 14.6 µM)
[6]
  MIC: 10 µg/mL (≈ 14.6 µM)
[7]
  MIC: inactive

## O=C1C2(CCC13C(c1ccc(Cl)cc1)C(c1ccccc1)=NN3c1ccccc1)C(c1ccc(Cl)cc1)C(c1ccccc1)=NN2c1ccccc1 (centres undefined)
[1]; ATCC 13315, 18 h
  MIC: 10 µg/mL (≈ 13.9 µM)
[2]; ATCC 33495, 18 h
  MIC: 10 µg/mL (≈ 13.9 µM)
[3]; ATCC 25922, 18 h
  MIC: 10 µg/mL (≈ 13.9 µM)
[4]; ATCC 25923, 18 h
  MIC: 10 µg/mL (≈ 13.9 µM)
[5]; ATCC 29212, 18 h
  MIC: 10 µg/mL (≈ 13.9 µM)
[6]
  MIC: 10 µg/mL (≈ 13.9 µM)
[7]
  MIC: inactive
